Compounds with a hit are over-represented: about 2% of the library has one in this group of screens.
MC4R antag cAMP: MC4R antagonists of cAMP signaling, primary screen, cell-based, TR-FRET, antagonist arm of biased-ligand search. Melanocortin receptor 4 (Homo sapiens), P32245. MC4R-expressing cells, MTII-stimulated cAMP, LANCE TR-FRET. inhibition, % at 6.5 µM. 0.48% of 360,000 active. AID 540295, 2011;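 active = inhibition above its plate's cutoff, the mean of tested wells on that plate plus 3 SD, cut at about 29% in these data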;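 note: 0% = Melanotan II alone and 100% = Melanotan II plus saturating MCL0020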
Target sequence (P32245 whole entry, looked up): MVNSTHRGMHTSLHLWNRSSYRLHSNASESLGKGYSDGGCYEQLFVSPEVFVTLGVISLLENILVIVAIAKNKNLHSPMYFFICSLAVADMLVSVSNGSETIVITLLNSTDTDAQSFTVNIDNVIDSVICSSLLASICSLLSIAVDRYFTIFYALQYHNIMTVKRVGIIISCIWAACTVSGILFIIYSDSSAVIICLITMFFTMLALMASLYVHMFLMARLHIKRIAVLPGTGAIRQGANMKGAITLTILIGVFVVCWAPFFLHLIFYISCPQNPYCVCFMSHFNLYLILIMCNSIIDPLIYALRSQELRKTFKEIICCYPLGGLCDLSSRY
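Assay system: human MC4R-expressing U2OS cells; reagent: Melanotan II stimulation of cells; dosing: 6.5 µM single dose; timing: compound 30 min, challenge 1 h, detection 1 h; signal: TR-FRET cAMP assay; replicates: one well per compound, no replicates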
A1 inh: caspase 3/7 activation in MEF A1-2A-BIM cells, primary screen, A1 inhibitor project, cell-based, luminescence, HTS | Caspase-Glo 3/7 luminescence, 3 h; percent of clofoctol response, vehicle zero | AID 2462, 2010 | 0.066% of 330,000 active | caspase activation, % (test concentration not listed);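 active = over half of replicate activation scores above 10%, or exactly half above 10 with the replicate mean above 10; inconclusive = replicate mean below 10 yet half the replicates above 10; inactive = over half of replicates below 10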
XBP1 UPR activ: activators of adaptive XBP1 UPR arm, primary screen, cell-based, CHO-XBP1 luciferase reporter, luminescence, uHTS | IRE1-XBP1 UPR activation; percent of tunicamycin response, DMSO as zero | 0.33% of 330,000 active | activation, % at 20 µM;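 active = versus positive control, 20 µM dose yields 30% or more activation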;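 note: 100% = tunicamycin at 10 µg/mL and 0% = DMSO only wells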
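Material: CHO cell line with stable XBP1 luciferase reporter; schedule: 16-18 h cell attachment at 37 °C, then 6 h compound exposure; signal: glow luminescence from Steady-Glo reagent; medium: serum-containing F12 medium, 10% FBS; benchmarks: tunicamycin 10 µg/mL and vehicle-only wells; read-out: percent activation relative to tunicamycin reference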
MC4R barr agon: MC4R agonists recruiting beta-arrestin, primary screen, cell-based, luminescence, agonist arm of biased-ligand search; Melanocortin receptor 4 (Homo sapiens), P32245; activation, % at 8.9 µM; 0.98% of 360,000 active; U2OS MC4R beta-arrestin complementation; percent of melanotan II response, DMSO zero;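 active = activation above a per-plate cutoff, the mean activation of sample wells on that plate plus 3 SD, cut at about 8% in these data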
CHOP UPR activ: activators of apoptotic CHOP UPR arm, primary screen, cell-based, CHO-CHOP luciferase reporter, luminescence, uHTS; 0.34% of 330,000 active; activation, % at 10 µM; UPR activation; percent of tunicamycin response over DMSO baseline;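 active = at 10 µM dose, activation of 40% or more, normalized to positive control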;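 note: 100% = tunicamycin at 10 µg/mL and 0% = DMSO alone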
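Material: CHO-CHOP cells, stable luciferase reporter of PERK-eIF2a-CHOP signalling; quantity: 500 reporter cells seeded per well; buffer or medium: F12 medium containing 10% fetal bovine serum; compound: one dose, 10 µM in 0.5% DMSO; incubation: 6 h compound treatment, 37 °C; measured by: Steady-Glo luciferase luminescence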
MC4R barr conf: MC4R beta-arrestin agonists, retest, confirmation, cell-based, luminescence, U2OS; AID 602192, 2012; activation, % at 8.9 µM; U2OS MC4R beta-arrestin recruitment; scaled DMSO 0%, Melanotan II 100%; 31% of 2,400 active; shares compounds with MC4R barr agon;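 active = mean activation across replicates above the hit cutoff set in the earlier primary screen, cut at about 8% in these data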
MOR-DOR barr ag: agonists of MOR-DOR heterodimerization, counter-screen for MC4R biased agonist project, cell-based, luminescence | shares compounds with MC4R barr agon | U2OS PathHunter beta-arrestin, beta-gal luminescence; percent of deltorphin B response, DMSO zero | activation, % at 9.2 µM | 5.8% of 2,400 active | AID 602194, 2012;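 active = mean activation across replicates exceeds the hit threshold derived in the earlier primary screen, cut at about 18% in these data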;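 note: 100% = deltorphin B at 0.9 µM final and 0% = DMSO alone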
The depositor's hits bear a star; u = inconclusive; x = no result given.

SMILES	MC4R antag cAMP	A1 inh	XBP1 UPR activ	MC4R barr agon	CHOP UPR activ	MC4R barr conf	MOR-DOR barr ag
COc1cc(CNCCc2ccccc2)cc(Cl)c1OCc1ccccc1	4	1	9	14*	1	10*	13
O=C(NCc1ccc2c(c1)OCO2)Nc1ccc2ccccc2c1	-4	3	0	11*	0	0	5
CC(C)(C)c1ccc(C(=O)Nc2ccc(NC(=O)c3ccco3)cc2)cc1	9	0	4	25*	4	6	13
COc1ccccc1NC(=O)Cn1c(C)nc2c(sc(=S)n2Cc2ccco2)c1=O	5	-1	-2	0	1	x	x
Clc1ccc(OCc2nn3c(-c4ccco4)nnc3s2)c(Cl)c1	0	0	5	21*	0	1	7
COc1ccc(-c2cc(NC=O)c3ncc(-c4ccc(C(C)=O)cc4)n3c2)cn1	3	x	x	17*	x	16*	4
COc1ccc(OC)c(NC(=O)Nc2nc(C(N)CCc3ccccc3)cs2)c1 (centres undefined)	5	x	x	11*	x	36*	20*
O=C(CSCc1ccc(Cl)cc1Cl)Nc1ccc(O)cc1C(=O)O	11	1	-2	3	-1	x	x
COc1ccc([C@H]2C[C@H](O)[C@@H](n3cc(COC(=O)c4ccccc4)nn3)CN2CC2CCCCC2)cc1	-24	x	x	0	x	x	x
CN(C)S(=O)(=O)n1cc(/C=C(\NC(=O)c2ccccc2F)C(=O)N2CCCCC2)c2ccccc21	8	x	x	3	x	x	x
COc1ccccc1NC(=S)NC(=O)c1ccc(Cn2cc(Br)cn2)cc1	-24	0	-2	24*	0	12*	12
Cc1ccc(C)c(C(O)c2ncc(-c3ccc(Cl)cc3)[nH]2)c1 (centres undefined)	1	x	x	-1	x	x	x
CC(=O)c1cccc(NC(=O)CNC(=O)c2sc3ccccc3c2Cl)c1	9	0	-2	19*	3	24*	18*
COc1cc(NC(=O)c2oc3ccccc3c2C)ccc1NC(=O)c1ccco1	5	0	3	9.7*	7	2	5
O=C(CN1CCCCCCC1)Nc1cc(Cl)cc(Cl)c1	27	1	2	14*	0	-2	3
O=C(NNC(=O)c1ccc(F)cc1F)c1ccc(-n2cnnn2)cc1	10	1	-5	1	-1	x	x
O=C1CC(c2ccccc2)CC(O)=C1C=Nc1cccc(Cl)c1 (centres undefined)	-13	0	10	-1	34	x	x
COc1cccc(-c2cnc3c(NC=O)cc(-c4ccc(N(C)C)cc4)cn23)c1	-5	x	x	15*	x	8	2
O=Nc1c(O)n(Cc2ccc(Cl)cc2)c2ccccc12	4	1	0	3	0	x	x
CCc1ccc(NC(=O)c2ccc3c(c2)C(=O)N(Cc2ccco2)C3=O)cc1	-10	0	0	11*	1	6	3
COc1ccc(-c2sc3ccc(N4CCOCC4)cc3c2C#CC2(O)CCCCC2)cc1	6	-1	3	32*	-1	45*	11
O=C(CSc1nc(-c2ccc(F)cc2)cs1)Nc1ccccn1	-3	-1	2	24*	1	2	14
CCc1c(C)sc(NC(=O)Cn2nc(C(F)(F)F)c3c2CCCC3)c1C#N	4	1	-2	10*	1	5	5
COc1ccccc1C(=O)NC(=S)Nc1ccc(NC(=O)c2ccco2)cc1	2	1	5	11*	2	3	4
CCOc1ccc(C(=O)NC(=S)Nc2ccc(NC(=O)c3ccco3)c(C)c2)cc1[N+](=O)[O-]	5	1	4	10*	-1	7	5
SMILES	MC4R antag cAMP	A1 inh	XBP1 UPR activ	MC4R barr agon	CHOP UPR activ	MC4R barr conf	MOR-DOR barr ag
CCCS(=O)(=O)NC(=O)C1(C)CCN(C(=O)c2ccc(C#N)cc2)C1 (centres undefined)	9	x	x	-1	x	x	x
CC(=O)Nc1cc(-c2cccc(N)c2)cn2c(-c3ccc(C(C)=O)cc3)cnc12	10	x	x	7	x	x	x
COCCCn1c(=NC(C)=O)c(C#N)cc2c(=O)n3cccc(C)c3nc21	-4	-3	0	-2	-1	x	x
CCc1nc2ccc(C(=O)Nc3cc(-c4ccccc4)ccc3OC)cn2c1N(CCN(C)C)CC1CC1	8	x	x	-1	x	x	x
CCCS(=O)(=O)NC(=O)C1(C)CCCN(C(=O)c2ccc(F)cc2Cl)C1 (centres undefined)	-2	x	x	0	x	x	x
O=C(Cc1ccc(NC(=O)C2CCN(C(=O)CCc3ccccc3)CC2)cc1)Nc1ccc(C(=O)N2CCOCC2)cc1	-4	x	x	-3	x	x	x
C[C@@H]1CN([C@@H](C)CO)C(=O)CCCn2nncc2CO[C@@H]1CN(C)C(=O)Nc1cccc(C(F)(F)F)c1	-1	x	x	-1	x	x	x
O=C(NC(=S)Nc1ccc2oc(=O)ccc2c1)c1cccc(F)c1	4	1	-1	-3	4	x	x
COC(=O)c1sccc1NC(=O)c1ccc2c(c1)OCO2	9	-3	6	15*	3	-1	2
Cc1ccc(-c2cc3nc(-c4ccccc4)cc(NCCCO)n3n2)cc1	20	x	x	0	x	x	x
COc1cc2c(-c3ccccc3O)nc3c(c(C)nn3-c3ccccc3)c2cc1OC	4	0	26	11*	32	3	20*
Cc1ccccc1Cn1cccc1/C=C1/C(=N)N2C=CSC2=NC1=O	1	0	-4	14*	9	2	2

Screening results as filed in PubChem BioAssay.
